Active and inactive are the calls of the source. The calls are words filed in the database; no cut-off is given here.
Legend:
[1] = molecular target: T1, C-C chemokine receptor type 1 (Homo sapiens, UniProt P32246); assay: Displacement of [125I]MIP-1-alpha from human recombinant CCR1 expressed in HEK293 cells; assay type: cell-based
T1 sequence (P32246 whole entry): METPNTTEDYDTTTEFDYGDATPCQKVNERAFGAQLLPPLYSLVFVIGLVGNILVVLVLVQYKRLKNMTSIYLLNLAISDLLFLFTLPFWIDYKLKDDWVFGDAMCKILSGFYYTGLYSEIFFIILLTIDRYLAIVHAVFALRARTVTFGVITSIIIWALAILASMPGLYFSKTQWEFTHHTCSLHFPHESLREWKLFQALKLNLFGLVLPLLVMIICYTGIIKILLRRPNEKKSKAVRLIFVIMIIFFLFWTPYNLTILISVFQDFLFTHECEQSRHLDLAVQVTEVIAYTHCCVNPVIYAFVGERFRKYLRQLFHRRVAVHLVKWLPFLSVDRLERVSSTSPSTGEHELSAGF
Outline: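 Scintillation proximity binding in 384-well format. Membranes (50 µg/mL) were mixed with SPA beads (10 mg/mL) in buffer of 130 mM NaCl, 5 mM KCl, 1 mM MnCl₂, 50 mM Tris HCl pH 7.4 and 0.1% BSA. Varied compound concentrations added with [¹²⁵I]MIP-1α at 0.1 nM final. Plates spun, incubated 4 h, then counted.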

[2] = AUC(0 to 6 hrs) in Sprague-Dawley rat at 5 mg/kg, po; assay type: ADME, organism-based; parameters: time < 6 hr, dose 5 mg/kg, route oral; details: plasma
Outline: (§1)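 Male Sprague-Dawley rats, three to four per compound, given 5 mg/kg by oral gavage in 0.5% methyl cellulose, either singly or in a cassette. Serial blood drawn from an indwelling arterial cannula up to 6 or 24 h. Plasma proteins precipitated, and parent compound quantified by LC/MS/MS.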

[3] = Cmax in Sprague-Dawley rat at 5 mg/kg, po; assay type: ADME, organism-based; parameters: dose 5 mg/kg, route oral; details: in vivo; outline: as §1
[4] = Metabolic stability in human liver microsomes assessed as compound remaining at 1 uM after 30 mins by LC/MS; assay type: ADME, Microsome; details: read-out: Stability
Outline: (§2)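 Compound at 1 µM incubated with rat or human liver microsomes (300 nM cytochrome P450) in phosphate buffer pH 7.4 with 1 mM NADPH for 30 min at 37 °C. Stopped with acetonitrile and centrifuged. Percent remaining at 30 min determined by LC/MS.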

[5] = Metabolic stability in rat liver microsomes assessed as compound remaining at 1 uM after 30 mins by LC/MS; assay type: ADME, Microsome; details: read-out: Stability; outline: as §2
[6] = (§3) AUC(0 to infinity) in Sprague-Dawley rat at 5 mg/kg, po; assay type: ADME, organism-based, Plasma; parameters: time infinity, dose 5 mg/kg, route oral; details: Sprague-Dawley, plasma; outline: as §1
[7] = Oral bioavailability in Sprague-Dawley rat at 5 mg/kg; assay type: ADME, organism-based; details: in vivo
Outline: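 Oral dosing was 5 mg/kg by gavage in 0.5% methyl cellulose to male Sprague-Dawley rats (three to four), with a 1 mg/kg intravenous dose via indwelling catheter for comparison. Serial arterial-cannula blood sampling. Parent compound in protein-precipitated plasma measured by LC/MS/MS.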

[8] = tested on: Rattus norvegicus; assay: as §3; assay type: ADME, organism-based, Plasma; parameters: time infinity, dose 5 mg/kg, route oral; details: in vivo; outline: as §1
[9] = molecular target: T2, C-C chemokine receptor type 4 (Homo sapiens) (UniProt P51679); assay: Inhibition of CCR4
T2 sequence (whole entry): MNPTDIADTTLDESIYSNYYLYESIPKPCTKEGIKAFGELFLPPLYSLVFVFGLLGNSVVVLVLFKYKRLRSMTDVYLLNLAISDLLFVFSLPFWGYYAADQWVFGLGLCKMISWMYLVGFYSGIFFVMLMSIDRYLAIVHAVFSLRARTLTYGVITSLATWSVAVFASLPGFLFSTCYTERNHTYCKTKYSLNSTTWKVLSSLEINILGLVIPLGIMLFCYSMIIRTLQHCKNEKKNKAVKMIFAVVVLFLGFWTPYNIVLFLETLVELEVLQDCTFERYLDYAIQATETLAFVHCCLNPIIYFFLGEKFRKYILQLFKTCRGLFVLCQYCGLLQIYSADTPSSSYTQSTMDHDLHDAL

[10] = Half life in Sprague-Dawley rat at 5 mg/kg, po; assay type: ADME, organism-based; parameters: dose 5 mg/kg, route oral; details: in vivo; outline: as §1
[11] = molecular target: C-C chemokine receptor type 2 (Homo sapiens) (UniProt P41597); assay: Inhibition of CCR2b
[12] = molecular target: T3, C-X-C chemokine receptor type 1 (Homo sapiens) (UniProt P25024); assay: Inhibition of CXCR1
T3 sequence (whole entry): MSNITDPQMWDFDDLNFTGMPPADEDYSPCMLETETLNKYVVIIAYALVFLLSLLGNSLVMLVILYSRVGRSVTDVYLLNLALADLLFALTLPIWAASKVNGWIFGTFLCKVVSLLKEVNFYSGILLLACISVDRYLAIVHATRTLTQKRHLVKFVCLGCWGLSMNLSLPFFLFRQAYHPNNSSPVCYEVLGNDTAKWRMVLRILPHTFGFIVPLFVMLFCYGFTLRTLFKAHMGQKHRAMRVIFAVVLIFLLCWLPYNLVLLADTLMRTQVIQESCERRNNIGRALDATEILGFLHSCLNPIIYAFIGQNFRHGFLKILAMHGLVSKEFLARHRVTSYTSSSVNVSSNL

[13] = molecular target: T4, CX3C chemokine receptor 1 (Homo sapiens) (UniProt P49238); assay: Inhibition of CX3CR1
T4 sequence (whole entry): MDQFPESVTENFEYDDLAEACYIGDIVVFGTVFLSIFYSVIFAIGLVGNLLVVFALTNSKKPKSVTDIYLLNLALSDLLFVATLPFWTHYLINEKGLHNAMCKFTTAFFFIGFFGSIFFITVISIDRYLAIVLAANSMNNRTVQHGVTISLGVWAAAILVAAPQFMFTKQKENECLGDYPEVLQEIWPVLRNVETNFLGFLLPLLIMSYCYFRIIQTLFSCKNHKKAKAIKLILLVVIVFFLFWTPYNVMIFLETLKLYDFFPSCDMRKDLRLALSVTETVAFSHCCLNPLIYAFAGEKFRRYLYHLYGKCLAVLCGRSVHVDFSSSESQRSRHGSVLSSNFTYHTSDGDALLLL

[14] = molecular target: C-C chemokine receptor type 5 (Homo sapiens) (UniProt P51681); assay: Inhibition of CCR5
[15] = molecular target: T5, C-X-C chemokine receptor type 2 (Homo sapiens) (UniProt P25025); assay: Inhibition of CXCR2
T5 sequence (whole entry): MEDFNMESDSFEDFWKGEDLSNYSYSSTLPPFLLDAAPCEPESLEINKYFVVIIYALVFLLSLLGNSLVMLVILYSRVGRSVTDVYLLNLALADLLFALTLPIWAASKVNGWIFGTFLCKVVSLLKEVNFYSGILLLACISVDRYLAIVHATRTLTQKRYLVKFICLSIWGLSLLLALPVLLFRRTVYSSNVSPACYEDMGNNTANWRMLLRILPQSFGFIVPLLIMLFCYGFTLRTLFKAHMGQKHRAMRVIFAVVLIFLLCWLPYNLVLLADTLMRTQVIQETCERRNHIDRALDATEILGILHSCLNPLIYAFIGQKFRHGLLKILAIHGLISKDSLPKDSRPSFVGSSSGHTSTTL

Sequence of C-C chemokine receptor type 2 (Homo sapiens) (P41597 whole entry, looked up): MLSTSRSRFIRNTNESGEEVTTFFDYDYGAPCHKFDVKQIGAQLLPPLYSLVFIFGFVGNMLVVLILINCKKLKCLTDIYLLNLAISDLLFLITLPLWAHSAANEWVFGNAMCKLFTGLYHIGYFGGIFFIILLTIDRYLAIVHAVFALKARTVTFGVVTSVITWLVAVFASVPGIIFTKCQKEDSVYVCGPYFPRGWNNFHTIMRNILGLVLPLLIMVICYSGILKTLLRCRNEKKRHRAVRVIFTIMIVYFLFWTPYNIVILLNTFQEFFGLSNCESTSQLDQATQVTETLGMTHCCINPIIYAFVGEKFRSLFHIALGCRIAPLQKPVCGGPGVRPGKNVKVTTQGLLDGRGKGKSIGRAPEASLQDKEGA
Sequence of C-C chemokine receptor type 5 (Homo sapiens) (P51681 whole entry, looked up): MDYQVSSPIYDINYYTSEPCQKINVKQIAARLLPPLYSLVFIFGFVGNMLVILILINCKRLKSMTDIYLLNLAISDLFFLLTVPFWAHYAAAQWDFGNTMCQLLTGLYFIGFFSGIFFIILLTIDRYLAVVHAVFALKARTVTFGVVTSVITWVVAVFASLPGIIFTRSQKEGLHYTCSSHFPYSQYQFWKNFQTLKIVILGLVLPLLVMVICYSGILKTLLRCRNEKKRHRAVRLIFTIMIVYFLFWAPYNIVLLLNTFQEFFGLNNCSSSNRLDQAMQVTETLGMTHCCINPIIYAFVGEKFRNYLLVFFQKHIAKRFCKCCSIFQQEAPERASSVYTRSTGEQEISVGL

| SMILES | IC50 [1] [nM] | other results |
| --- | --- | --- |
| Cc1cc(Cl)ccc1CN(C)C(=O)[C@H]1CCCN1C(=O)Nc1ccc(Cl)cc1 | > 100000 |  |
| O=C([C@H]1CCCN1C(=O)Nc1ccc(Cl)cc1)N(CCO)Cc1cccc(Cl)c1 | > 100000 |  |
| CN(Cc1ccc(C(F)(F)F)cc1)C(=O)[C@H]1CCCN1C(=O)Nc1ccc(Cl)cc1 | > 100000 |  |
| O=C(NCc1ccc(Cl)cc1)[C@H]1CCCN1C(=O)Nc1ccc(Cl)cc1 | > 75000 |  |
| CN(Cc1ccc(Cl)cc1)C(=O)[C@H]1CCCN1C(=O)Nc1ccc(Cl)cc1 | 270 |  |
| CC(c1ccc(Cl)cc1)N(C)C(=O)[C@H]1CCCN1C(=O)Nc1ccc(Cl)cc1 (stereo partly specified) | 4700 |  |
| CN(Cc1ccc(Cl)cc1)C(=O)[C@H]1CCCN1C(=O)Nc1ccc(C(F)(F)F)cc1F | 23 | AUC(0-t) at 6 h [2]: 1240 ng·h/mL; Cmax [3]: 291 ng/mL; remaining at 0.5 h, 1 µM [4]: 93%; remaining at 0.5 h, 1 µM [5]: 76% |
| Cc1ccc(CN(C)C(=O)[C@H]2CCCN2C(=O)Nc2ccc(Cl)cc2)cc1 | 5700 |  |
| Cc1cc(C(F)(F)F)ccc1NC(=O)N1CCC[C@@H]1C(=O)N(C)Cc1ccc(Cl)cc1 | 50 | AUC(0-t) at 6 h [2]: 2590 ng·h/mL; Cmax [3]: 699 ng/mL; remaining at 0.5 h, 1 µM [4]: 58%; remaining at 0.5 h, 1 µM [5]: 81% |
| COc1ccc(CN(C)C(=O)[C@H]2CCCN2C(=O)Nc2ccc(Cl)cc2)cc1 | > 77000 |  |
| Cc1ccc(NC(=O)N2CCC[C@@H]2C(=O)N(C)Cc2ccc(Cl)cc2)cc1 | 680 |  |
| CN(Cc1ccc(Cl)cc1)C(=O)[C@H]1CCCN1C(=O)Nc1ccc(F)cc1 | 700 |  |
| O=C([C@H]1CCCN1C(=O)Nc1ccc(Cl)cc1)N(CCO)Cc1ccccc1Cl | 43000 |  |
| CN(Cc1ccc(Cl)cc1)C(=O)[C@H]1CCCN1C(=O)Nc1cccc(C(F)(F)F)c1 | 2950 |  |
| CN(Cc1ccc(Cl)cc1)C(=O)[C@H]1CCCN1C(=O)Nc1ccc(C(F)(F)F)cc1Cl | 120 | AUC(0-t) at 6 h [2]: 2060 ng·h/mL; Cmax [3]: 437 ng/mL; remaining at 0.5 h, 1 µM [4]: 73%; remaining at 0.5 h, 1 µM [5]: 68% |
| Cc1cc(C(F)(F)F)cc(C)c1NC(=O)N1CCC[C@@H]1C(=O)N(C)Cc1ccc(Cl)cc1 | 11 | Cmax [3]: 195 ng/mL; AUC(0-inf) [6]: 611 ng·h/mL; remaining at 0.5 h, 1 µM [4]: 74%; remaining at 0.5 h, 1 µM [5]: 84% |
| CN(Cc1ccc(C#N)cc1)C(=O)[C@H]1CCCN1C(=O)Nc1ccc(Cl)cc1 | > 13000 |  |
| O=C([C@H]1CCCN1C(=O)Nc1ccc(Cl)cc1)N(CCO)Cc1ccc(Cl)cc1 | 540 |  |
| CN(Cc1ccc(Cl)cc1)C(=O)C1CCCCN1C(=O)Nc1ccc(C(F)(F)F)cc1 (stereo unspecified) | > 28000 |  |
| CN(Cc1ccc(Cl)cc1)C(=O)[C@H]1CCCN1C(=O)Nc1ccc(C#N)cc1 | 720 |  |
| CN(Cc1ccc(F)cc1)C(=O)[C@H]1CCCN1C(=O)Nc1ccc(Cl)cc1 | 1300 |  |
| CN(Cc1ccc(Cl)cc1)C(=O)[C@H]1CCN1C(=O)Nc1ccc(C(F)(F)F)cc1 | > 100000 |  |
| CCN(Cc1ccc(Cl)cc1)C(=O)[C@H]1CCCN1C(=O)Nc1ccc(Cl)cc1 | 270 |  |
| CN(Cc1ccc(Cl)cc1)C(=O)[C@H]1CCCN1C(=O)Nc1ccc(C(F)(F)F)cc1 | 140 | bioavailability [7]: 45%; Cmax [3]: 834 ng/mL; AUC [8]: 9390 ng·h/mL; Activity [9]: inactive; half-life [10]: 4.4 h; Activity [11]: inactive; Activity [12]: inactive; Activity [13]: inactive; remaining at 0.5 h, 1 µM [4]: 78%; Activity [14]: inactive; remaining at 0.5 h, 1 µM [5]: 74%; Activity [15]: inactive |
| Cc1cc(CN(C)C(=O)[C@H]2CCCN2C(=O)Nc2ccc(Cl)cc2)ccc1Cl | 4000 |  |
| COc1ccc(NC(=O)N2CCC[C@@H]2C(=O)N(C)Cc2ccc(Cl)cc2)cc1 | 290 |  |
| CCCN(Cc1ccc(Cl)cc1)C(=O)[C@H]1CCCN1C(=O)Nc1ccc(Cl)cc1 | 3600 |  |
| CN(Cc1ccc(Cl)cc1)C(=O)[C@@H]1CCCN1C(=O)Nc1ccc(C(F)(F)F)cc1 | > 28000 |  |

From ChEMBL document CHEMBL1140942, “Novel pyrrolidine ureas as C-C chemokine receptor 1 (CCR1) antagonists” (J Med Chem, 2009)
